Test results taken from publication PMC10448692 (ACS Omega, 2023).

Tests used:
DNA (PDB ID: 1BNA) = details: reported docking; cited from earlier work
[1] = Lipophilicity by shake flask, n-octanol/water partition; assay type: physicochemical; details: room temperature
Outline: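 Shake-flask method. Each compound was added separately to n-octanol and to double-distilled water and shaken 24 h at room temperature to saturate each phase. Undissolved solid was removed by centrifugation or filtration, and the saturated solution was evaporated to dryness. Residue weight gave solubility, from which logS and logP were computed.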

For `O=C(O)CNC1CCCCC1` [CHgly, cyclohexyl glycine], the “docking energy with DNA” value (DNA (PDB ID: 1BNA)) is given as -5.71 kcal/mol.
In the case of `NCC(=O)O` [gly, Glycine], the “experimental logP” value [1] is reported as −2.7 and the “experimental logP” value ([1]; listed as Gly) is reported as “–2.76”.
